# Results from different studies.
# Protocols differ between the studies behind these lines.
# ABL1: Tyrosine-protein kinase ABL1 (ABL1, Homo sapiens, UniProt P00519)
SMILES,target,read-out,action,method,concentration,endpoint,result
Cn1cncc1[C@@](O)(COc1ccc(C#N)cc1-c1ccc(OC(F)(F)F)cc1)c1ccc(C#N)cc1,"Tyrosine-protein kinase ABL1, non-phosphorylated (ABL1, Homo sapiens, UniProt P00519, Q252H)",cell-free assay,,competition with immobilised ligand,1 µM,remaining binding,76%
Cn1cc(-c2cc(F)cc(N3CCn4c(cc5c4CCCC5)C3=O)c2CO)cc(Nc2ccc(N3CCN(C4COC4)CC3)cn2)c1=O,ABL1,enzyme activity,inhibitor,,0.1 µM,inhibition,-1%
N#CC1(c2ccccn2)CCN(Cc2cc(C(=O)O)c(=O)n3ccccc23)CC1,"Tyrosine-protein kinase ABL1, phosphorylated (ABL1, Homo sapiens, UniProt P00519, H396P)",cell-free assay,,competition with immobilised ligand,1 µM,remaining binding,91%
Nc1ncc(-c2nc(N3CCOCC3)nc(N3CCOCC3)n2)c(C(F)F)n1,"Tyrosine-protein kinase ABL1, non-phosphorylated (ABL1, Homo sapiens, UniProt P00519, F317I)",binding,,competition with immobilised ligand,10 µM,remaining binding,84%
C#Cc1n[nH]c2c(-c3cn([C@@H](C)c4ccccn4)c(=O)[nH]c3=O)cc(F)cc12,ABL1,enzyme activity,inhibitor,,0.1 µM,inhibition,-3.6%
CC(C)(C)c1cc(C=C(C#N)C#N)cc(Br)c1O,ABL1,enzyme activity,inhibitor,,0.5 µM,remaining activity,59.8%
Cc1nn(C)cc1-c1nc2c(N3CCN(Cc4ccc(Cl)cc4)CC3)c(Cl)cnc2[nH]1,"Tyrosine-protein kinase ABL1, phosphorylated (ABL1, Homo sapiens, UniProt P00519)",binding,,competition with immobilised ligand,1 µM,remaining binding,100%
C#Cc1n[nH]c2c(-c3cn([C@@H](C)c4ccccc4)c(=O)[nH]c3=O)cc(F)cc12,ABL1,enzyme activity,inhibitor,,0.1 µM,inhibition,-2.2%
